Results pooled from the literature.
Each line is one published result; the experiments were not run side by side.
Target: Receptor-interacting serine/threonine-protein kinase 1 (RIPK1, Homo sapiens, UniProt Q13546)
One construct used (Q13546 1-671): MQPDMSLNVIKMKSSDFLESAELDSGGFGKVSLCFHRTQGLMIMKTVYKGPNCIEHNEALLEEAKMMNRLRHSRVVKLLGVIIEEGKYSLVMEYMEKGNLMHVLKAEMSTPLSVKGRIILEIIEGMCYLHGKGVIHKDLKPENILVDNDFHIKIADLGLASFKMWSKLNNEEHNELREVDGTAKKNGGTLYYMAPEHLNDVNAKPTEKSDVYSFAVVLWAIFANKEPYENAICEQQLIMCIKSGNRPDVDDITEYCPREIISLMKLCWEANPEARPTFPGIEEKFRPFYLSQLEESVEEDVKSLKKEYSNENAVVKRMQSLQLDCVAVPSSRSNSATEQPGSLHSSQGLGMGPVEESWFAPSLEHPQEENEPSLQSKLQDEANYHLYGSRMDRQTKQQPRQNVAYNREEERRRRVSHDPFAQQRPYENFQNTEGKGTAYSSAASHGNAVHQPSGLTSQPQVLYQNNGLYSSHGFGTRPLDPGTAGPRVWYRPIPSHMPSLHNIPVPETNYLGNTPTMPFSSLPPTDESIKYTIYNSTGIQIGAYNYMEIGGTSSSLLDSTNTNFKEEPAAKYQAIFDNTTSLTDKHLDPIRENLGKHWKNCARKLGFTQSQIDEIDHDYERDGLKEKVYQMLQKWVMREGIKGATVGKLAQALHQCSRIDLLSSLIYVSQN

O=C1CCc2cc(Nc3cc(OC4CCOCC4)c([N+](=O)[O-])cc3Cl)ccc2N1  remaining binding (cell-free assay; competition with immobilised ligand; 1 µM): 100%
CN(CCCC(F)(F)F)c1nccc(-c2cnn3ncccc23)n1  remaining binding (binding; 1 µM): 97%
CCC(=O)N[C@H]1CC[C@@H](C(=O)N(C)c2ccc(-c3nc4ccccc4o3)cc2)C1  remaining binding (cell-free assay; competition with immobilised ligand; 1 µM): 100%
O=C(Nc1c[nH]nc1C(=O)NC1CCNCC1)c1cc(F)cc(F)c1  remaining binding (binding; competition with immobilised ligand; 1 µM): 100%
CN(C)c1ncnc(-c2ccc3nc(Nc4cc(CN5CCN(C(=O)CC(F)(F)F)CC5)ccn4)[nH]c3c2)c1Cl  remaining binding (cell-free assay; competition with immobilised ligand; 1 µM): 93%
COc1ncc2cc3ccccc3nc2c1C#N  remaining binding (cell-free assay; competition with immobilised ligand; 5 µM): 100%
O=C(c1ccc(Nc2ncc(Cl)c(-c3ccc(Cl)s3)n2)cc1)N1CCC(N2CCCC2)CC1  remaining binding (binding; competition with immobilised ligand; 1 µM): 0.5%
Nc1ncc2c(n1)-c1c([nH]c3ccc(C#CC4CC4)cc13)CCCC2  remaining binding (binding; competition with immobilised ligand; 1 µM): 100%
O=C(Nc1ccc(Oc2ccc(F)cc2)cc1)N1CCc2ncccc2[C@H]1c1ccc(F)cc1  remaining binding (cell-free assay; competition with immobilised ligand; 1 µM): 100%
c1cnn2ncc(-c3ccnc(N4CCC45COC5)n3)c2c1  remaining binding (binding; 1 µM): 83%
C=CC(=O)N1CCC(C(=O)NCC(=O)N2CCN(c3nc(-c4cnc(N)nc4C(F)F)nc(N4CCOCC4)n3)CC2)CC1  remaining binding (binding; competition with immobilised ligand; 1 µM): 100%
c1cncc(-c2cccc(Nc3nccc(NC4CCCCC4)n3)c2)c1  remaining binding (binding; competition with immobilised ligand; 10 µM): 98%
C[C@@H]1CCN(c2nccc(-c3cnn4ncccc34)n2)C1  remaining binding (binding; 1 µM): 100%
O=C(c1ccc(Nc2nccc(-c3cc4ccccc4s3)n2)cc1)N1CCC(N2CCCC2)CC1  remaining binding (binding; competition with immobilised ligand; 1 µM): 23%
Cc1c(C(=O)O)cc(-c2ccc(C3CCNCC3)cc2)c2ccc(-c3ccc(C(F)(F)F)cc3)cc12  remaining binding (binding; competition with immobilised ligand; 1 µM): 100%
O=C(NCCCN1CCOCC1)c1ccc(Nc2nccc(-c3cc4ccccc4s3)n2)cc1  remaining binding (binding; competition with immobilised ligand; 1 µM): 65%
CC1CCCN1c1nccc(-c2cnn3ncccc23)n1 (stereo not shown)  remaining binding (binding; 1 µM): 100%
CCN1CCN(Cc2ccc(C(=O)Nc3ccc(C)c(Oc4ccc5c(c4)CC(=O)N5)c3)cc2C(F)(F)F)CC1  remaining binding (binding; competition with immobilised ligand; 1 µM): 86%
COc1cnc(Nc2cccc(S(N)(=O)=O)c2)nc1N1CCN(c2ccccc2)CC1  remaining binding (binding; competition with immobilised ligand; 1 µM): 100%
